# Reference: ChEMBL document CHEMBL2163312, “Virtual screening identifies novel sulfonamide inhibitors of ecto-5'-nucleotidase” (J Med Chem, 2012)
# Molecular target: T1, 5'-nucleotidase (Rattus norvegicus, UniProt P21588)
# T1 sequence (P21588 whole entry): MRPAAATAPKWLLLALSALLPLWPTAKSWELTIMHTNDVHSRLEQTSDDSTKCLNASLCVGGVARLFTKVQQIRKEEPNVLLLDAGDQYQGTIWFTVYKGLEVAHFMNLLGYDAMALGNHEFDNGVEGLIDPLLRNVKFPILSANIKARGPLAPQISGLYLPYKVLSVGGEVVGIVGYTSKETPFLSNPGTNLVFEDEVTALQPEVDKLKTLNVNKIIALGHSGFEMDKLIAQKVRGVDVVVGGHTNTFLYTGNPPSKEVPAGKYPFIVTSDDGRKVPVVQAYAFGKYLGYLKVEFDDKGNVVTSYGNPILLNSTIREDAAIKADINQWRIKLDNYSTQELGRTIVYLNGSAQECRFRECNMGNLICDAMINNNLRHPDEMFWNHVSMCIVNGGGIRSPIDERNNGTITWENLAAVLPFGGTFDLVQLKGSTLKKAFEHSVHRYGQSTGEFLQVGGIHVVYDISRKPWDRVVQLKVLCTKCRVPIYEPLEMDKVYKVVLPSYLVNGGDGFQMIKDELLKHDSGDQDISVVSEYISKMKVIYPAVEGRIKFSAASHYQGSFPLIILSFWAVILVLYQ
# Assay: Inhibition of rat recombinant ecto-5'-nucleotidase using [3H]AMP substrate
# How it was run: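 Purified recombinant rat enzyme in a radioactive assay with [3H]AMP as substrate at 5 μM (near Km). Compounds were screened first at 100 and 10 μM. Full concentration–response curves were run for potent compounds to obtain IC50. Inhibition mechanism: 10 substrate concentrations at three inhibitor concentrations, with velocity normalized to Vmax without inhibitor.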
row,SMILES,IC50 [µM]
1,CCOc1ccc(C(=O)NC(=S)Nc2ccc(S(N)(=O)=O)cc2)cc1Cl,46.5
2,NS(=O)(=O)c1cc(Cl)c(NC(=O)c2c(O)[nH]c3ccccc3c2=O)c(Cl)c1,15.5
3,COc1cccc2cc(C(=O)Nc3ccc(S(N)(=O)=O)cc3)c(=O)oc12,16.6
4,O=C(NC(=S)Nc1ccc(S(=O)(=O)c2ccc(NC(=S)NC(=O)c3ccccc3)cc2)cc1)c1ccccc1,7.1
5,NS(=O)(=O)c1ccc(NC(=O)c2cc3cc(Cl)cc(Cl)c3oc2=O)cc1,74.8
6,Cc1c(NC(=O)c2ccc3c(c2)NC(=O)CO3)c(=O)n(-c2ccccc2)n1C,50.9
7,Cc1oc(-c2ccc(Cl)cc2)cc1C(=O)Nc1ccc(S(N)(=O)=O)cc1,45.1

# Results, then the compound that gave them:
row,IC50 [µM],SMILES
1,3.99,NS(=O)(=O)c1ccc(N/N=C/c2cccc(Oc3ccccc3)c2)c([N+](=O)[O-])c1
2,8.03,NS(=O)(=O)c1ccc(N/N=C/c2ccc(O)cc2)c([N+](=O)[O-])c1
3,6.54,NS(=O)(=O)c1ccc(N/N=C/c2c(O)ccc3ccccc23)c([N+](=O)[O-])c1
4,9.46,NS(=O)(=O)c1ccc(N/N=C/c2ccccc2O)c([N+](=O)[O-])c1
5,18.4,NS(=O)(=O)c1ccc(N/N=C/c2cccc(O)c2)c([N+](=O)[O-])c1
